H69AR inhibit = growth inhibitors of human H69AR lung tumor cells | H69AR lung tumor viability, ATP luminescence, 72 h; hits give low values | AID 598 | 6% of 85,000 active | viability, % at 10 µM;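 active = viability at or below 40%; inactive = viability above 40%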;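 note: multidrug resistant small cell line overexpressing MRP-1 efflux transporter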
Fibroblast inh = blocks proliferation of human lung fibroblasts. AID 719. viability, % at 10 µM. LL 47 human lung fibroblast viability, ATP luminescence; hits give low values. 1.1% of 85,000 active;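 active = viability at or below 50% in the single dose screen; inactive = viability above 50%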;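 note: compound exposure lasted 72 h before the ATP readout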
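Material: human LL 47 lung fibroblast cells; quantity: 1,150 cells/well; medium: IMEM plus 15% FBS; doses: 0.1% DMSO in all compound wells; timing: overnight attachment after seeding, then 72 h compound exposure at 37 °C; detection: CellTiter-Glo luminescence; measure: % viability of median cell-only signal; controls: cell-only wells, no compound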
HUVEC inhibit = inhibitors of human endothelial cell proliferation | HUVEC proliferation, CellTiter-Glo luminescence, 72 h; hits give low values | viability, % at 10 µM (by protocol) | 1.1% of 86,000 active;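 active = viability at or below 30%; inactive = viability above 30%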
Jurkat tox 60K = reduces viability or proliferation of Jurkat cells | 1.2% of 56,000 active | inhibition, % at 4 µM | Jurkat E6.1 viability, ATP luminescence, 48 h;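 active = inhibition above the mean inhibition of all tested compounds plus 3 SD, cut at about 28% in these data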
Numbers stand for hits; 0 = inactive; - = no result given. Most compounds without a hit are left out; they make up all but 6.4% or so of the library.

SMILES	H69AR inhibit	Fibroblast inh	HUVEC inhibit	Jurkat tox 60K
Cc1ccc(S(=O)(=O)/N=C(\Sc2ccccc2)c2ccccc2)cc1	0	0	0	-
COc1cccc(-c2nnc(NC(=O)C3CCCCC3)o2)c1	0	0	0	0
N#Cc1ccc(-c2cccnc2)nc1SCC(=O)Nc1sc2c(c1C#N)CCC2	0	31	0	-
CCOC(=O)C1=C(O)/C(=C/N(C)C)N=C1C	0	0	0	0
Cc1nc(NC2=NCN(Cc3cccnc3)CN2)nc2c(C)cccc12	36.9	0	0	0
C[N+]1(CC(=O)Nc2ccccc2Cl)CCN(C(=O)c2cccs2)CC1	0	0	0	-
CCOC(=O)N1CCN(C(=O)c2ccc(C)c(S(=O)(=O)Nc3ccccc3)c2)CC1	36	0	0	0
O=S(=O)(NCC1CCCO1)c1ccc(S(=O)(=O)N2CCCC2)cc1 (configuration not stated)	0	0	0	-
COc1cc(N2C(=O)NC3CC2(C)Oc2ccc(Br)cc23)cc(OC)c1OC (configuration not stated)	0	0	0	0
CCNC(=O)NC(=O)C(C)Sc1nc2ccccc2n1CC(C)C (configuration not stated)	0	0	0	-
COc1ccc2cc3cc(C(=O)Nc4ccc5c(c4)OCO5)oc3nc2c1	24	0	10	0
FC(F)(F)c1cc(-c2ccccc2)nc(N2CCOCC2)n1	0	0	0	-
Cc1c(CN(C)C)c2c(n1C)C(=O)c1ccc(Br)cc1-2	0	0	0	0
CCOC(=O)c1[nH]c(C)c(C(=O)OCCN2C(=O)c3ccccc3C2=O)c1C	33.9	0	0	0
CCOC(=O)c1c(C)[nH]c(C(=O)COC(=O)C(C)N2C(=O)C3CCCCC3C2=O)c1C (configuration not stated)	0	0	0	-
CCCN(CCC)CCCNC(=O)c1cc2cc3ccc(OC)cc3nc2o1	0	0	0	0
Cn1cnnc1SCC(=O)Nc1ccc2nc(SCc3ccccc3F)sc2c1	0	0	0	-
CC(C)CNC(=O)c1cccc(NC(=O)c2ccc(NC(=O)c3ccco3)cc2)c1	28	0	0	0
COc1ccc(N=c2oc3c(OC)cccc3cc2C(=O)NCc2ccco2)cc1OC	36.3	0	0	0
COc1ccc(-c2nnc(SCC#CCO)o2)cc1OC	30.9	0	0	0
CCOc1ccc(-c2nnc3sc(-c4c(OC)cccc4OC)nn23)cc1	35	0	0	-
CCOc1ccc(-c2nnc3sc(-c4ccccc4OC)nn23)cc1	0	0	0	-
Cc1cc(C)n(-c2nc(SCCN(C)C)c3c4c(sc3n2)CCCC4)n1	2.7	3.0	2.3	-
N#Cc1c(-c2ccccc2)nc2n(c1=O)CCS2	0	0	0	-
N=C1C(c2nc3ccccc3[nH]2)=C(O)CN1c1ccc(CC(=O)O)cc1	0	0	0	-
SMILES	H69AR inhibit	Fibroblast inh	HUVEC inhibit	Jurkat tox 60K
CCCOc1ccccc1-n1sc2c(c1=S)-c1cc(OC)cc3c1N(C(=O)C3=O)C2(C)C	1.5	0	0	-
CCOC(=O)COc1ccc(S(=O)(=O)NCCC2=CCCCC2)cc1	0	0	4.4	0
O=C(O)Cc1ccc(NC(=O)c2ccc(NC(=O)c3ccco3)cc2)cc1	0	0	0	-
CCn1c(=O)c(=O)[nH]c2cc(C(=O)NC3CCCc4ccccc43)ccc21 (configuration not stated)	32	0	0	-
COc1ccc(-n2c(=O)cc(N3CC(C)OC(C)C3)[nH]c2=O)cc1 (configuration not stated)	0	0	0	0
Cc1nnc(N2CCN(c3ccccc3)CC2)c2nn(-c3ccccc3F)c(C)c12	0	0	0	-
CCCOc1c(Br)cc(/C=N/O)cc1OC	30	0	0	-
Cc1ccccc1-n1nc2c(c1NC(=O)c1cc3ccccc3oc1=O)CS(=O)(=O)C2	4.2	0	0	-
CC(C)(C)c1ccccc1OCCCCCNCCO	10.9	0	0	0
c1ccc(-n2nnnc2SCc2cccc3nsnc23)cc1	0	0	0	0
CCC1CCc2c(sc(NC(=O)c3ccoc3C)c2C(N)=O)C1 (configuration not stated)	35	0	0	0
COc1cccc(-c2cc(C(=O)O)[nH]n2)c1	0	0	0	-
C=C(C)COc1ccc(-c2[nH]ncc2Oc2ccccc2OCC)c(O)c1	-	0	27	0
CCOc1ccccc1NC(=O)c1cc(Cl)ccc1NC(=O)c1ccco1	29	0	0	0
CC(C)CC(=O)N1CCN(C(=O)CCC2CCCC2)CC1	0	0	0	0
N#Cc1c(-c2ccco2)cc(-c2ccccn2)nc1N	35	0	0	0
CCOC(=O)c1cc2sccc2n1CC(=O)O	0	0	0	-
Cc1ccc(-c2nn(CC(=O)NCc3cc(-c4nn(C)c(=O)c5ccccc45)ccc3C)c(=O)c3ccccc23)cc1	2.1	4.9	4.1	-
CCCC(=O)N1CCN(c2ccc(C(=O)c3ccc(OC)c(Br)c3)cc2F)CC1	0	0	0	0
CN(CC(CC(=O)Nc1nncs1)c1ccccc1)S(=O)(=O)c1ccc(Br)cc1 (configuration not stated)	0	0	0	-
Cc1ccc(C(=O)c2ccc(O)cc2)cc1C	-	-	-	0
O=C(CSc1nnc(-c2cccnc2)n1-c1ccccc1)Nc1ccccn1	0	0	0	0
CC(=O)c1cc2c(cc1NC(=O)C1CC1)OCO2	0	0	0	-
CC(/C=C/c1ccc2c(c1)OCO2)=N\NC(=O)c1cccc([N+](=O)[O-])c1	7.3	28	0	-
COc1ccc(OC)c(C(=O)CSc2nnc(-c3ccc(OC)c(OC)c3)o2)c1	0	30.3	0	0
SMILES	H69AR inhibit	Fibroblast inh	HUVEC inhibit	Jurkat tox 60K
CCC1CCCCN1CC(=O)Nc1cc(C)nn1-c1nc(C)cc(C)n1 (configuration not stated)	18.6	0	0	0
Cc1noc(C)c1CSc1nc2ccccc2c(=O)n1-c1ccccc1	17	0	0	89
CC[C@H]1OC(=O)C[C@@H](O)[C@H](C)[C@@H](O[C@@H]2O[C@H](C)C[C@H](N(C)C)[C@H]2O)[C@@H](CC=O)C[C@@H](C)C(=O)C=C[C@]2(C)O[C@H]2[C@@H]1C	25	38	0	-
CC(C)CNC(=O)C1CCN(c2ccc(S(=O)(=O)N3CCOCC3)cc2Cl)CC1	0	0	0	0
COc1ccc(-c2nnc(SCC(=O)N3CCCc4ccccc43)o2)cc1OC	36.6	0	0	0
Cc1onc(-c2c(F)cccc2Cl)c1C(=O)Nc1nc2ccccc2[nH]1	33	0	0	-
COc1cc2c(cc1NC(=O)Cn1cnc3c1c(=O)n(C)c(=O)n3C)oc1ccccc12	8.1	0	0	0
O=C(O)CC(C(=O)Nc1ccc(Cl)c(Cl)c1)C1CCCO1 (configuration not stated)	0	0	0	-
c1coc(CNc2nc3ccccc3n2CCN2CCOCC2)c1	0	0	0	0
CCOc1ccc(Nc2cc(C)nc(-n3nc(C)cc3C)n2)cc1	-	-	-	99
CC(C)C1O/C(=N/C(=O)Nc2ccc(Cl)c(Cl)c2)NC1=O (configuration not stated)	11	0	0	0
CCOC(=O)c1ccc2nc(NC(=O)c3cccs3)sc2c1	38	0	0	-
Cn1c(-c2ccc3c(c2)OCO3)cnc1NC(=O)CCC(=O)NCCc1ccccc1	0	0	0	0
